Assay outcomes: PubChem BioAssay, several laboratories
Only some compounds are listed: those with a hit (about 5.7% of all), similar ones and a draw of the others.
CSC inhib: cancer stem cell inhibition; cancer stem cell-like cells viability, luminescence; inhibition, % at 7.5 µM; 300,000 compounds, 1.1% hits; in the data active = inhibition above about 75%; tested in HMLE shEcad cells
T cruzi inh: T. cruzi replication inhibition | T. cruzi beta-gal in NIH3T3, luminescence, 90 h | inhibition, % (no concentration beside the values) | 300,000 compounds, 1.4% hits | AID 1885;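 active = mean inhibition across valid replicates above about 55%, limit read from the data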;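 also: signal also drops with host cell toxicity which is not excluded here; 0% = plate median of DMSO wells and 100% = zero luminescence signal; higher percent means less beta-gal luminescence so fewer parasites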
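System: mouse NIH/3T3 fibroblasts infected with β-gal-expressing T. cruzi Tulahuen C4 / Input: NIH/3T3 cells, 5,000 per well / Buffer or medium: Low-serum DMEM with 2% FBS / Probe or stimulus: 5000 reporter trypomastigotes per well / Schedule: ≥90 h infection period, 3 h prior cell attachment / Measured by: GalScreen luminescence, 60 min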
Calb FLC: C. albicans growth modulation with fluconazole; C. albicans CaCi-2 (fluconazole-resistant clinical isolate) + fluconazole, Alamar Blue growth, 48 h; growth inhibition, % (no concentration beside the values); AID 1979; 300,000 compounds, 0.57% hits;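 active = growth inhibition above about 58% in most replicates, limit read from the data, passing the limit was not always enough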;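 also: all wells also contain fluconazole at 8 µg/ml as a sub-toxic cotreatment; 0% = median of DMSO wells and 100% = median of geldanamycin control wells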
SKKanGAS inh: blocks kanamycin growth of S. pyogenes SKKanGAS strain | inhibition, % at 7.5 µM | BacTiter-Glo, 6 h | 300,000 compounds, 1.3% hits;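 active = mean replicate score, as percent of positive control median, at least 50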;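 also: strain carries kanamycin resistance gene driven by streptokinase promoter and grows in 40 µg/ml kanamycin; loss of luminescence reflects streptokinase promoter inhibition or plain growth inhibition; 0% = median of DMSO wells and 100% = positive control at its reference dose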
Beta apoptosis: beta cell apoptosis inhibition; INS-1E cytokine-induced death, ATP luminescence, 48 h; percent of positive-control rescue, neutral wells zero; protection from apoptosis, % (test concentration not listed); 300,000 compounds, 0.8% hits; AID 435005;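 active = Every replicate reaches about 75%, or at least half do and their mean reaches it too, limit read from the data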;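 also: 0% = cytokine-treated negative control wells and 100% = positive control rescue; higher means more ATP so stronger rescue from cytokine killing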
Mdm2-MdmX inh: human Mdm2/MdmX binding inhibition | inhibition, % at 8 µM | AID 485346 | SaOS-2 split-luciferase Mdm2/MdmX complementation, luminescence | 330,000 compounds, 3% hits | O15151+Q00987;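 active = inhibition of at least 50% at 8 µM in the primary screen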
Mdm2-MdmX conf: confirmation of human Mdm2/MdmX interaction inhibitors. 10,000 compounds, 55% hits. shares compounds with Mdm2-MdmX inh. Mdm2-MdmX binding, luminescent assay. inhibition, % at 8 µM; in the data active = inhibition above about 40%
FLuc counter: counter-screen for Mdm2/MdmX inhibitors: full-length luciferase. inhibition, % at 8 µM. 6,200 compounds, 77% hits. AID 504607. shares compounds with Mdm2-MdmX inh. SaOS-2 full-length luciferase counterscreen, luminescence;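 active = mean inhibition at 8 µM reaching about 37%, which flags the compound as non-specific, limit read from the data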;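 also: p53-null SaOS-2 cells with luciferase driven by a doxycycline-inducible promoter; compound on cells about two nights before reading with doxycycline added after day one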
* marks the source's active call; other numbers are inactive results; ? = inconclusive; nt = not tested or not shown; ! = not active in a repeat.

SMILES	CSC inhib	T cruzi inh	Calb FLC	SKKanGAS inh	Beta apoptosis	Mdm2-MdmX inh	Mdm2-MdmX conf	FLuc counter
Cc1cccc(C(=O)Oc2c(Br)cc(Br)cc2/C=N/NC(=O)c2ccncc2)c1	nt	-0.7	31.3	-0.4	-5.5	7.0	nt	nt
COc1ccc2nc(N(CCN(C)C)C(=O)/C=C/c3cccs3)sc2c1	13.8	50.8	-9.1	6.5	-4.2	53.0*	38.9	44.1*
Cc1cc(C)cc(C(=O)Nc2nc3ccccc3[nH]2)c1	17.7	-18.0	-25.9	?	34.3	-54.5	nt	nt
COc1ccc(C(C(=O)NC2CCCCC2)N(C(=O)CCl)c2ccc(Cl)cc2)cc1 (stereo not given)	9.7	56.5*	2.2	-6.8	-18.3	100.2*	98.8*	49.2*
CCC(=O)N=c1ccn(C2=Nc3ccccc3NC2=C(C#N)C#N)cc1	1.4	-10.5	-2.4	-0.1	4.7	11.1	nt	nt
CN(CC(=O)Nc1ccc(F)c(F)c1F)C(=O)c1n[nH]c(=O)c2ccccc12	1.5	nt	nt	nt	-3.0	-23.6	nt	nt
O=C(NCCc1ccncc1)Nc1ccccc1	-3.2	-5.5	-5.7	5.3	0.5	17.8	nt	nt
COC(=O)C1=C(C(=O)OC)[C@@H]2N(C)c3ccccc3[C@@]23C[C@@H](C(=O)OC)N(C(=O)c2ccc(Br)cc2)C3=N1	13.3	-10.7	15.1	1.7	-17.3	68.1*	17.1	nt
COc1cc(/C=C(/C#N)c2nc3ccccc3[nH]2)ccc1OCc1ccc(C(=O)O)o1	5.0	0.4	-4.6	4.5	2.5	11.0	nt	nt
COc1cccc(/C=C/C(=O)Nc2ccc(C(=O)Nc3cccc(S(N)(=O)=O)c3)cc2)c1OC	4.5	-3.0	12.5	12.9	12.9	70.7*	18.9	nt
COc1cc(C(=O)NCCNc2nc3ccc(C)cc3cc2C#N)cc(OC)c1OC	-15.8	-8.3	1.5	-1.1	nt	2.5	nt	nt
CC(=O)Nc1cccc(C(=O)/C=C/c2ccc(Br)cc2)c1	126.7*	0.1	-11.7	1.6	0.2	96.6*	73.8*	53.0*
C=C(C)CNC(=S)NNC(=O)CCn1c2cc(Cl)ccc2c2ccc(Cl)cc21	45.6	8.5	26.9	31.3	-3.3	13.4	nt	nt
CN(C)CCCN(C(=O)c1ccc(C(=O)c2ccccc2)cc1)c1nc2cc3c(cc2s1)OCO3	16.9	34.4	-4.1	2.1	-5.8	74.7*	48.2*	31.7
COc1cccc(NC(=O)CN(C)C(=O)CCNS(=O)(=O)c2ccc(C)cc2)c1	-9.5	nt	nt	nt	-4.1	13.2	nt	nt
Cc1[nH]nc2nc(SCC(=O)NCCC3=CCCCC3)n(-c3ccc(Br)cc3)c(=N)c12	56.5	2.4	1.8	6.0	92.6*	91.2*	47.4*	31.1
CCOC(=O)c1sc2nc(CSc3ccccc3)nc(NCCN(C)C)c2c1C	9.0	4.5	8.6	8.3	11.9	51.2*	15.8	nt
CN1CCN(CCCN2c3ccccc3Sc3ccc(Cl)cc32)CC1	93.7*!	31.5	nt	6.2	3.0	54.1*	31.9	nt
C/C(=N\NC(=O)c1cc(-c2cccnc2)nc2ccccc12)c1ccccc1O	nt	63.4*	-14.6	30.7	86.4*	63.2*	51.2*	38.6*
O=C1c2ccccc2C(=O)c2c1oc(C(F)(F)F)c2C(=O)c1ccccc1	116.8*	58.9*	-22.1	106.0*	122.5*	84.4*	81.5*	49.6*
N/C(=N\OC(=O)c1ccc(Cl)cc1Cl)c1ccccn1	18.4	-0.9	26.4	8.4	109.7*	51.7*	38.0	52.7*
CCOc1ccc(-c2cnc(NCc3cccc4ccccc34)n2CCOC)cc1	45.3	72.0*	21.3	11.7	41.0	88.2*	25.4	nt
